Source: ChEMBL document CHEMBL1125383, “Benzazepinone calcium channel blockers. 4. Structure-activity overview and intracellular binding site” (J Med Chem, 1992)

Assays:
[1] = Concentration required to cause 50% relaxation of maximal contraction in circumferential rabbit aorta strips in response to KCl (100 mM); assay type: functional, tissue-based, Oryctolagus cuniculus
[2] = target: T1, Voltage-gated L-type calcium channel (Rattus norvegicus, UniProt P22002+Q02485+P27732); experiment: Percentage decrease in blood pressure at a dose of 135 uM/kg for 12-18 hr in spontaneously hypertensive rats.; assay type: functional, tissue-based
Method in brief: (§1)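 Spontaneously hypertensive rats, n = 5, given 135 µmol/kg orally; systolic pressure recorded directly; maximum percent fall from predrug control noted within 0-6, 6-12 and 12-18 h windows after dosing; mean of five rats.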

[3] = target: T1, Voltage-gated L-type calcium channel; experiment: Percentage decrease in blood pressure at a dose of 135 uM/kg for 6-12 hr in spontaneously hypertensive rats.; assay type: functional, tissue-based; method in brief: as §1
[4] = target: T1, Voltage-gated L-type calcium channel; experiment: Percentage decrease in blood pressure at a dose of 135 uM/kg for 0-6 h in spontaneously hypertensive rats.; assay type: functional, tissue-based; method in brief: as §1
[5] = Partition coefficient (logP); assay type: physicochemical; details: octanol/water

| IC50 ([1]; Oryctolagus cuniculus, Aorta) [nM] | logP [5] | IC50 [1] [nM] | Structure (SMILES) | Decrease in blood pressure [2] [%] | Decrease in blood pressure [3] [%] | Decrease in blood pressure [4] [%] |
| --- | --- | --- | --- | --- | --- | --- |
| 2200 | – | – | COc1ccc([C@@H]2Cc3c(cccc3C(F)(F)F)N(CCN(C)C(C)=O)C(=O)[C@@H]2O)cc1 | – | – | – |
| – | – | – | CNCCN1C(=O)[C@H](OC(C)=O)[C@H](c2ccc(OCOC)cc2)Cc2c1cccc2C(F)(F)F | 8 | 8 | 6 |
| 3800 | – | – | COc1ccc([C@@H]2Cc3c(cccc3C(F)(F)F)N(CCN(C)C)C(=O)[C@@H]2C)cc1OC | 5 | 5 | 3 |
| 76 | – | – | COc1ccc([C@@H]2Cc3c(cccc3C(F)(F)F)N(CCN(C)C)C(=O)[C@@H]2C)cc1 | 22 | 22 | 28 |
| 39000 | – | – | CNCCN1C(=O)[C@H](OC(C)=O)[C@H](c2ccc(OCCOC)cc2)Cc2c1cccc2C(F)(F)F | 7 | 5 | 5 |
| – | 2.2 | – | CCOC(=O)c1cccc2c1C[C@@H](c1ccc(OC)cc1)[C@@H](OC(C)=O)C(=O)N2CCN(C)C | 5 | 6 | 4 |
| 950 | – | – | COc1ccc([C@@H]2Cc3c(cccc3C(F)(F)F)N(CCNC(C)C)C(=O)[C@@H]2C)cc1 | 10 | 15 | 17 |
| 6200 | – | – | CNC(=O)CN1C(=O)[C@H](OC(C)=O)[C@H](c2ccc(OC)cc2)Cc2c1cccc2C(F)(F)F | 10 | 8 | 13 |
| – | 3.3 | – | C=CC[C@H]1C(=O)N(CCN(C)C)c2ccccc2C[C@H]1c1ccc(OC)cc1 | 18 | 23 | 25 |
| 190 | – | – | CCCN(C)CCN1C(=O)[C@H](OC(C)=O)[C@H](c2ccc(OC)cc2)Cc2c1cccc2C(F)(F)F | 28 | 26 | 27 |
| – | – | 5900 | COc1ccc([C@@H]2Cc3c(cccc3C(F)(F)F)N(C(C)CN(C)C)C(=O)[C@@H]2C)cc1 (stereo in doubt; 15n) | – | – | 15 |
| 340 | – | – | CCC[C@H]1C(=O)N(CCN(C)C)c2ccccc2C[C@H]1c1ccc(OC)cc1 | 12 | 11 | 10 |
| 160 | – | – | C[C@H]1C(=O)N(CCN(C)C)c2cccc(C(F)(F)F)c2C[C@H]1c1ccc(O)cc1 | 7 | 5 | 10 |
| – | – | – | COc1cccc([C@@H]2Cc3cc(Cl)ccc3N(CCN(C)C)C(=O)[C@@H]2OC(C)=O)c1 | 3 | 2 | 5 |
| 1100 | – | – | COc1ccc([C@@H]2Cc3c(cccc3C(F)(F)F)N(CCCN(C)C)C(=O)[C@@H]2C)cc1 | 24 | 22 | 24 |
| 73 | – | – | COc1ccc([C@@H]2Cc3c(cccc3C(F)(F)F)N(CCN(C)CCCCc3ccccc3)C(=O)[C@@H]2OC(C)=O)cc1 | 24 | 23 | 28 |
| – | 1.2 | – | COc1ccc([C@@H]2Cc3ccccc3N(CCN(C)C)C(=O)[C@@H]2OC(C)=O)cc1 | 13 | 8 | 8 |

| IC50 ([1]; Oryctolagus cuniculus, Aorta) [nM] | logP [5] | IC50 [1] [nM] | Structure (SMILES) | Decrease in blood pressure [2] [%] | Decrease in blood pressure [3] [%] | Decrease in blood pressure [4] [%] |
| --- | --- | --- | --- | --- | --- | --- |
| 360 | – | – | COc1ccc([C@@H]2Cc3c(cccc3C(F)(F)F)N(CC(C)N(C)C)C(=O)[C@@H]2C)cc1 (stereo in doubt; 15l) | 14 | 17 | 26 |
| – | – | – | CNCCN1C(=O)[C@H](OC(C)=O)[C@H](c2ccc(OC)cc2)Cc2c1cccc2C(F)(F)F | 32 | 34 | 32 |
| 150 | – | – | COc1ccc([C@@H]2Cc3c(cccc3C(F)(F)F)N(CCN(C)C)C(=O)[C@@H]2OC(C)=O)cc1 | 20 | 27 | 31 |
| – | – | 2300 | COc1ccc([C@@H]2Cc3c(cccc3C(F)(F)F)N(C(C)CN(C)C)C(=O)[C@@H]2C)cc1 (stereo in doubt; 15o) | 16 | 16 | 16 |
| – | – | 400 | COc1ccc([C@@H]2Cc3c(cccc3C(F)(F)F)N(CC(C)N(C)C)C(=O)[C@@H]2C)cc1 (stereo in doubt; 15m) | 12 | 16 | – |
| – | – | – | COc1ccccc1[C@@H]1Cc2cc(Cl)ccc2N(CCN(C)C)C(=O)[C@@H]1OC(C)=O | 0 | 2 | 2 |
| 3300 | – | – | C#CCN(C)CCN1C(=O)[C@H](OC(C)=O)[C@H](c2ccc(OC)cc2)Cc2c1cccc2C(F)(F)F | 25 | 25 | 26 |
| 810 | – | – | COc1ccc([C@@H]2Cc3c(cccc3C(F)(F)F)N(CCN(C)C(C)C)C(=O)[C@@H]2C)cc1 | 14 | 15 | 18 |
| – | 1.9 | – | COc1ccc([C@@H]2Cc3c(OC)cccc3N(CCN(C)C)C(=O)[C@@H]2OC(C)=O)cc1 | 1 | 0 | 0 |
| 2400 | – | – | CCc1ccc([C@@H]2Cc3c(cccc3C(F)(F)F)N(CCN(C)C)C(=O)[C@@H]2C)cc1 | 13 | 14 | 20 |
| 730 | – | – | CSc1ccc([C@@H]2Cc3c(cccc3C(F)(F)F)N(CCN(C)C)C(=O)[C@@H]2C)cc1 | 5 | 8 | 12 |
| 170 | – | – | C=CCN(C)CCN1C(=O)[C@H](OC(C)=O)[C@H](c2ccc(OC)cc2)Cc2c1cccc2C(F)(F)F | 25 | 26 | 28 |
| 1100 | – | – | COc1ccc([C@@H]2Cc3c(cccc3C(F)(F)F)N(CCN3CCCC3)C(=O)[C@@H]2C)cc1 | 11 | 10 | 8 |
| 4200 | – | – | COc1ccc([C@@H]2Cc3c(cccc3C(F)(F)F)N(CCN(C(C)C)C(C)C)C(=O)[C@@H]2C)cc1 | 8 | 8 | 14 |
| 330 | – | – | CNc1ccc([C@@H]2Cc3c(cccc3C(F)(F)F)N(CCN(C)C)C(=O)[C@@H]2C)cc1 | 20 | 18 | 14 |
| 6200 | – | – | COc1ccc([C@@H]2Cc3c(cccc3C(F)(F)F)N(CC[N+](C)(C)C)C(=O)[C@@H]2C)cc1.[I-] | 21 | 22 | 25 |
